Bioassay records as filed in PubChem BioAssay.
UHRF1 MBD2 ctr: UHRF1 methylated DNA binding inhibitors, primary screen, counter-screen for MBD2 inhibitor project, biochemical, TR-FRET, human UHRF1, single concentration; E3 ubiquitin-protein ligase UHRF1 (Homo sapiens), Q96T88; UHRF1 binding to methylated oligo; inhibition, % at 4.4 µM; 370,000 tested, 0.75% active; AID 687016, 2013; in the data active = inhibition above about 21%;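 note: UHRF1 SRA domain binding a hemimethylated CpG hairpin DNA probe; 0% = median of test compound wells and 100% = reference inhibitor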
TDP2 absorb: human TDP2 enzyme inhibitors, primary screen, biochemical, epi absorbance, recombinant enzyme | Tyrosyl-DNA phosphodiesterase 2 (Homo sapiens), O95551 | T5PNP hydrolysis, p-nitrophenol absorbance 415 nm | inhibition, % at 12.8 µM | 370,000 tested, 0.34% active | AID 720702, 2013;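 active = inhibition above the mean of all tested compounds plus 3 SD, set per campaign, cut at about 25% in these data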;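 note: 0% = DMSO with enzyme and 100% = buffer with substrate but no TDP2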
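System – recombinant human TDP2 · Amount – 120 nM TDP2 per well · Buffer or medium – Mg2+-containing Tris-HCl buffer, pH 7.5 · Reagent – T5PNP substrate, 5 mM · Dosing – 12.8 µM single point, 1% DMSO · Incubation – 2 h at 37 °C · Measured by – epi absorbance · Read-out basis – percent inhibition · Benchmarks – high control without enzyme, low control DMSO plus TDP2 · Repeats – singlicate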
Rin1 Abl inh: inhibitors of Rin1-Abl protein binding, primary screen, biochemical, TR-FRET. Tyrosine-protein kinase ABL1 (Homo sapiens) + Ras and Rab interactor 1 (Homo sapiens), …. inhibition, % at 7.35 µM. 360,000 tested, 0.4% active. AID 588664, 2011; in the data active = inhibition above about 5%, passing the limit was not always enough
MBD2 inh: inhibitors of MBD2 binding to methylated DNA, primary screen, biochemical, TR-FRET, DNA-binding domain, human | Methyl-CpG-binding domain protein 2 (Homo sapiens), Q9UBB5 | MBD2 binding to methylated oligonucleotide | inhibition, % at 4.4 µM | 370,000 tested, 0.31% active; in the data active = inhibition above about 13%
LEDGF integ inh: blockers of LEDGF/p75-dependent integrase strand transfer – biochemical, TR-FRET, high throughput, primary screen; TR-FRET IN-LEDGF/p75 DNA integration, Eu/Cy5; 370,000 tested, 0.64% active; HIV-1 integrase (with human LEDGF/p75); inhibition, % at 3.7 µM;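 active = inhibition above the screen-wide mean plus 3 SD, cut at about 13% in these data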;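 note: signal is the Cy5 over europium emission ratio at 671 and 618 nm; 0% = plate median of compound wells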
TDP2 inh conf: human TDP2 enzyme inhibitors, retest, confirmation, biochemical, epi absorbance, recombinant enzyme; absorbance read-out; 1,100 tested, 22% active; shares compounds with TDP2 absorb; inhibition, % at 12.8 µM; in the data active = inhibition above about 25%;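 note: 0% = vehicle with enzyme and 100% = no enzyme buffer only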
Starred values were filed as active, the others as inactive; . = not tested or not shown. Only some compounds are listed: those with a hit (about 1.9% of all), similar ones and a draw of the others.

SMILES | UHRF1 MBD2 ctr | TDP2 absorb | Rin1 Abl inh | MBD2 inh | LEDGF integ inh | TDP2 inh conf
N/C(=N\N=C\c1ccc(Br)o1)c1nonc1N | -5 | 30* | 0 | 3 | -2 | -1
C/C(=N\Nc1cccc(C(F)(F)F)c1)c1ccc(O)cc1 | -2 | -7 | -2 | 3 | 2 | .
O=C(COC(=O)c1ccc([N+](=O)[O-])s1)Nc1ccc(F)cc1 | -2 | 47* | 2 | -4 | 8 | 31*
CCOc1ccc2c(c1)C(C)=CC(C)(C)N2 | -2 | 26* | 0 | -2 | 7 | -2
Cc1cc(O)cc(=O)n1-c1cccc([N+](=O)[O-])c1 | 0 | 8 | . | 1 | -4 | .
CCNc1nc(NCC)n2c(SCC(=O)Nc3cc(Cl)ccc3OC)nnc2n1 | 2 | 25* | -3 | 1 | 0 | -7
Cn1cnc(C(=O)NCc2ccc(CNC(=O)OC(C)(C)C)cc2)c1C(=O)NCc1ccc(CNC(=O)OC(C)(C)C)cc1 | 0 | -11 | 6 | -1 | 4 | .
COc1ccc2nc3ccccc3nc2c1N | -8 | 39* | -3 | -28 | 3 | 8
Cn1c(=S)[nH]c2sc3c(c2c1=O)CCC(C(C)(C)C)C3 (configuration not stated) | -3 | 27* | -5 | -1 | -3 | -3
CCOC(=O)c1c(-n2c(C)cc(C=O)c2C)sc2c1CCCC2 | 2 | -8 | 2 | 10 | 2 | .
Cc1ccc(-n2nc3c(=O)n(CCCC(=O)NCc4ccccc4C)nc(C)c3c2C)cc1 | -1 | -20 | 1 | 1 | 2 | .
O=C(O)c1cccc(-c2ccc(/C=N/NC(=O)c3cccnc3)o2)c1 | 7 | 2 | 1 | 3 | 5 | .
CCC(=O)N(CC)C1=C(O)c2ccccc2C(=O)C1=O | -10 | 29* | -1 | -8 | 4 | 19
O=C(NNC(=O)c1cccc2ccccc12)c1ccc(Cl)cc1 | 4 | 5 | 2 | 3 | -1 | .
O=C(NCc1ccco1)c1ccc(COc2ccccc2[N+](=O)[O-])o1 | 0 | 10 | -3 | -3 | 0 | .
C=CC(=O)Nc1ccc(N(C)c2ccnc(Nc3ccc(N4CCN(C)CC4)cc3)n2)cc1 | 10 | -5 | -11 | 4 | -1 | .
CN1CCN(CC(=O)Nc2nc3ccccc3s2)CC1 | 2 | 25* | 0 | -1 | 0 | 3
Cc1cc(C)c(NC(=O)COC(=O)c2cccc3c2C(=O)c2ccccc2C3=O)c(C)c1 | 1 | 0 | -7 | 0 | -2 | .
COc1ccc(Cn2c(N)c(S(=O)(=O)c3cccs3)c3nc4ccccc4nc32)cc1 | 1 | 1 | -2 | 4 | 3 | .
NC1=CC(=O)C(=O)c2ccccc21 | -15 | 15 | -7 | -20 | 9 | .
COC1=C(Nc2ccc(C)cc2)C(=O)c2ccccc2C1=O | -9 | 55* | -8 | -10 | 3 | 16
CCOc1ccccc1OC(=O)CN1C(=O)c2ccccc2C1=O | -3 | 7 | 0 | -6 | 2 | .
COc1cc(Cn2cc([C@]34C[C@H]5C(=O)N(C)CC(=O)N5[C@H]3N(S(=O)(=O)c3ccccc3)c3ccccc34)c3ccccc32)cc(OC)c1 | 3 | 2 | . | 6 | -1 | .
CCOC(=O)C1CCCN(C2=C(NS(=O)(=O)c3ccc(Br)cc3)C(=O)c3ccccc3C2=O)C1 (configuration not stated) | -2 | 43* | -6 | -1 | 22* | 13
Cc1nc(Cl)c(C(=O)NCCC(C)C)c(C)c1[N+](=O)[O-] | -4 | 0 | 1 | -7 | 1 | .
SMILES | UHRF1 MBD2 ctr | TDP2 absorb | Rin1 Abl inh | MBD2 inh | LEDGF integ inh | TDP2 inh conf
Cc1ccc(O)c(C=Nc2cc(C)ccc2O)c1 | . | . | -1 | . | . | .
CCOC(=O)c1c(C)oc2c1cc(NS(=O)(=O)c1ccc(C(=O)O)cc1)c1ccccc12 | -2 | 34* | 0 | -6 | 2 | 16
CN1C(=O)/C(=C/c2ccc(C(=O)Nc3ccc(O)cc3C(=O)O)cc2)SC1=S | -1 | 28* | -2 | -1 | 1 | 6
Cc1ccc(S(=O)(=O)N2CCC(C(=O)NCCCN3CCOCC3)CC2)cc1C | -2 | 30* | 0 | -3 | -1 | 5
Cc1ccccc1NC(=O)CN1C(=O)CCSc2ccccc21 | 0 | -2 | . | -3 | -2 | .
C[C@@H](NC(=O)CN1C(=O)c2ccccc2S1(=O)=O)c1ccccc1 | 4 | -2 | 3 | 4 | 0 | .
CSc1ccccc1NC(=O)CSc1n[nH]c(C)c1[N+](=O)[O-] | -3 | -4 | -1 | 1 | -4 | .
O=C(c1ccc(Cl)cc1)N1CCC(Oc2cccnc2)CC1 | 5 | 5 | . | 4 | -1 | .
Cc1nc(COC(=O)c2cc(O)c3ccccc3c2O)cs1 | -5 | 26* | 0 | -5 | -1 | 6
Cc1cc(NC(=O)CSc2nnc(-c3ccccc3)n2C)no1 | 2 | 2 | 5 | 2 | 4 | .
CC(C)(C)n1nnnc1C(c1cccnc1)N1CCOCC1 (configuration not stated) | -3 | 27* | 3 | -2 | 0 | -4
COc1ccc(NC(=O)c2cc(-c3ccc(C)c(C)c3O)n[nH]2)cc1Cl | 1 | 75* | -2 | -2 | 2 | 2
CC(=O)c1ccc2c(c1)C1C=CCC1C(c1ccncc1)N2 (configuration not stated) | -11 | 32* | -1 | -2 | 2 | 14
N#CC1=C(N)Oc2n[nH]c(-c3ccccc3)c2C1c1cccnc1 (configuration not stated) | -7 | -3 | 2 | -3 | -2 | .
COc1ccccc1C(=O)COC(=O)c1ccccc1O | -4 | -6 | 3 | 4 | -3 | .
Cc1cc(C)c2c(N)c(C(=O)C(C)(C)C)sc2n1 | 9 | 3 | 0 | 5 | 1 | .
O=C(COC(=O)c1ccccc1SCC(=O)N1CCCC1)NC1CCCCC1 | -1 | 26* | -3 | 1 | 3 | 4
Cc1c(Cl)cnc(NC(=O)COC(=O)c2ccc([N+](=O)[O-])s2)c1Cl | -1 | 37* | 1 | -5 | 2 | 22
COc1ccc(CNC(=O)c2ccc(CS(=O)(=O)c3ccccc3C)o2)cc1 | -1 | 26* | -2 | 4 | 1 | 5
Cc1cc(Br)cn2c(Cc3cccc(F)c3)c(-c3cccc(Cl)c3)nc12 | 4 | -11 | . | -1 | 7 | .
O=[N+]([O-])c1ccc(CN2CCOCCOCCN(Cc3ccc([N+](=O)[O-])cc3Cl)CCOCC2)c(Cl)c1 | -2 | 4 | . | -3 | 2 | .
Cn1c(=O)c2c(nc3n2CC(COc2ccccc2)O3)n(C)c1=O (configuration not stated) | -4 | -10 | 1 | -1 | 2 | .
